{
  "source": "ChEMBL document CHEMBL1151472",
  "about": "“In vitro interactions between tacrolimus and azoles against Candida albicans determined by different methods” (2008)",
  "type_in_all_cases": "functional",
  "key": {"Candida albicans [1]": {"tested_on": "Candida albicans", "assay": "Antimicrobial activity against azole-resistant Candida albicans isolate CA10 assessed as growth at 128 ug/ml cotreated with 0.008 ug/ml calcineurin signaling inhibitor Tacrolimus after 48 hrs by microdilution checkboard technique relative to control", "design": "scale not given: the % may be the effect or the level left", "how_it_was_run": "(§1)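 Checkerboard microdilution in MOPS-buffered RPMI 1640 (pH 7.0, 2% dextrose). Final ranges: azole 0.125–128 μg/ml (FLC) or 0.008–8 μg/ml (ITR, VRC), tacrolimus 0.002–0.125 μg/ml; solvent 1% in single-drug wells. Inoculum 2.5 × 10^3 CFU/ml, 35°C, 48 h. Growth % = background-subtracted OD492 of each well / drug-free well. Triplicate on different days.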"}, "Candida albicans [2]": {"tested_on": "Candida albicans", "assay": "Antimicrobial activity against azole-susceptible Candida albicans isolate CA5 after 48 hrs by broth microdilution method", "settings": "isolate CA5, 48 h", "how_it_was_run": "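CLSI M27-A2 broth microdilution was run in RPMI 1640 (pH 7.0, 2% dextrose, 0.165 M MOPS). Inoculum was 2.5 × 10^3 CFU/ml, incubated 35°C for 48 h without shaking. Plates were read visually (0–5 scale) and at OD 492 nm. MIC80 = lowest concentration giving an 80% absorbance decrease vs drug-free control. Triplicate.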"}, "Candida albicans [3]": {"tested_on": "Candida albicans", "assay": "Antimicrobial activity against azole-resistant Candida albicans isolate CA10 assessed as growth at 0.125 ug/ml cotreated with 0.125 ug/ml calcineurin signaling inhibitor Tacrolimus after 48 hrs by microdilution checkboard technique relative to control", "design": "scale not given: the % may be the effect or the level left", "how_it_was_run": "as §1"}},
  "data": [
    {"smiles": "OC(Cn1cncn1)(Cn1cncn1)c1ccc(F)cc1F", "note": "[FLUCONAZOLE]", "values": [
      {"measurement": "Activity", "setting": "Candida albicans [1]", "result": 39, "unit": "%"},
      {"measurement": "MIC", "setting": "Candida albicans [2]", "result": 0.25, "unit": "µg/mL"},
      {"measurement": "Activity", "setting": "Candida albicans [3]", "result": 25, "unit": "%"}
    ]}
  ]
}
